This passage reports IC50 and pKa results from ChEMBL document CHEMBL1124756, “The discovery of potent nonpeptide angiotensin II receptor antagonists: a new class of potent antihypertensives” (J Med Chem, 1990).

Each structure is given as a SMILES string.

Broadly, the IC50 is the concentration at which inhibition is half-maximal. Low readings indicate greater potency, high ones weaker potency. The term pKa denotes the negative logarithm of the acid dissociation constant. Lower therefore signals a group that gives up its proton readily.

Data set [1] deals with T1, Angiotensin II receptor (Rattus norvegicus, UniProt P29089+P25095+P35351).
T1 sequence (P29089 whole entry): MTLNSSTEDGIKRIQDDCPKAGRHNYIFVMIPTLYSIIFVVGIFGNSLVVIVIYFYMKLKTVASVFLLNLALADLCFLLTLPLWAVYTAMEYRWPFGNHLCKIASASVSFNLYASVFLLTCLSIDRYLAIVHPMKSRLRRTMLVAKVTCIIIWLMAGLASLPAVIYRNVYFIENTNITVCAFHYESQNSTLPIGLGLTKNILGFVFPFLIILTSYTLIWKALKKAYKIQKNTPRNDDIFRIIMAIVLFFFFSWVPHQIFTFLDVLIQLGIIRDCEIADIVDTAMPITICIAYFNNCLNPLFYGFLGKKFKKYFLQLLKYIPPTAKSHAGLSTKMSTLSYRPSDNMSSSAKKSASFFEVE
T1 sequence (P25095 whole entry): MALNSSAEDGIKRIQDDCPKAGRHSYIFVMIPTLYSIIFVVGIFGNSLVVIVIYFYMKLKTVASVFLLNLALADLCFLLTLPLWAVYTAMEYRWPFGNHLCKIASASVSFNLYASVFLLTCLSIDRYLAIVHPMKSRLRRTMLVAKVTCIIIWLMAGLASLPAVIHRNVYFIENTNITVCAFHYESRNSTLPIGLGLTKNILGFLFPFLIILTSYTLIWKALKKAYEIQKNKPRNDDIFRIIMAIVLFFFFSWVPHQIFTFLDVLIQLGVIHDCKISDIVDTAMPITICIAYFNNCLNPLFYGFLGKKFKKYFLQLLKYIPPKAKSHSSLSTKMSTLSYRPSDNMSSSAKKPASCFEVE
T1 sequence (P35351 whole entry): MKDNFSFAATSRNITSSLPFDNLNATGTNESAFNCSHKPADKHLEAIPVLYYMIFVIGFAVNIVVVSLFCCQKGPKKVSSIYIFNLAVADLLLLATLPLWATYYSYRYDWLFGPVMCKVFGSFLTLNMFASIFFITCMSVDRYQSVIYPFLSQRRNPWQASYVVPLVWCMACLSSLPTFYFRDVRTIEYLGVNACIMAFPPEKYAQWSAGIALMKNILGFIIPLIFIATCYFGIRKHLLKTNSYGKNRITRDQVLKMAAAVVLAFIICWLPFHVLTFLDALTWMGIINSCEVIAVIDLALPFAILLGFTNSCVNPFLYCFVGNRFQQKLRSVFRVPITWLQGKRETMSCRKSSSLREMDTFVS
Nature of the data set: Inhibitory concentration that gave 50 percent displacement of specific binding of [3H]AII (2 nM) to Angiotensin ll receptor. Type of data set: protein assay. Put shortly: (§1)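 Rat adrenal cortical microsomes from male Sprague–Dawley rats, resuspended in 50 mM Tris pH 7.2, 5 mM MgCl2, 0.25% BSA. Membranes (0.02–0.03 mg protein) incubated with [3H]AII 2 nM plus varying inhibitor concentrations, 60 min at 25 °C with shaking. Glass-fiber filtration, scintillation counting, duplicates. Nonspecific binding defined with 1 μM unlabeled AII. IC50 taken from linear portion of displacement curve.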

Data set [2] addresses T1, Angiotensin II receptor. Nature of the data set: Inhibitory concentration that gave 50 percent displacement of specific binding of [3H]AII (2 nM) to Angiotensin II receptor. Type of data set: protein assay. Put shortly: as §1
Data set [3] is described as follows: Dissociation constant (pKa). Type of data set: physicochemical.

In data set [1], `CCc1nccn1Cc1ccc(NC(=O)c2ccccc2C(=O)O)cc1` had an IC50 of 8.5 µM.
The molecule `CCCCc1nc(Cl)c(CC(=O)O)n1Cc1cccc(C(=O)O)c1` yielded an IC50 in data set [2] of 100 µM.
In turn, `CCCCc1nc(Cl)c(CC(=O)OC)n1Cc1ccc(NC(=O)c2cc([N+](=O)[O-])cc([N+](=O)[O-])c2O)cc1` yielded a pKa in data set [3] of 4.3. In addition, the IC50 in data set [2] is above 30 µM.
For `CCCCc1nc(Cl)c(CC(=O)OC)n1Cc1ccc(NC(=O)c2cccc(C)c2NS(=O)(=O)C(F)(F)F)cc1`, in data set [3], the pKa turned out to be 4.5. This molecule also yielded an IC50 in data set [2] of 0.19 µM.
As to `CCCCc1nc(CO)c(Cl)n1Cc1ccc(C(=O)O)cc1`, the IC50 in data set [2] was found to be 100 µM.
`CCCCc1nc(Cl)c(COC)n1Cc1ccc(NC(=O)C(CC(=O)O)c2ccccc2)cc1` (centres undefined) yielded an IC50 in data set [2] of 7.5 µM.
In data set [2], `CCCCc1nc(Cl)c(COC)n1Cc1ccc(NC(=O)CC(C(=O)O)c2ccccc2)cc1` (centres undefined) came in with an IC50 of 2.8 µM.
In data set [3], `CCCCc1nc(Cl)c(CC(=O)OC)n1Cc1ccc(NC(=O)c2cc(I)ccc2NS(=O)(=O)C(F)(F)F)cc1` displayed a pKa of 4.5. Besides, the IC50 in data set [2] was 3.4 µM.
`CCCCc1nc(Cl)c(CC(=O)OC)n1Cc1ccc(NC(=O)c2cc(C)ccc2C(=O)O)cc1` yielded an IC50 in data set [2] of 0.38 µM.
In data set [3], `CCCCc1nc(Cl)c(CC(=O)OC)n1Cc1ccc(NC(=O)C(F)(F)F)cc1` registered a pKa of 9.5. Further, the IC50 in data set [2] was found to be 27 µM.
`CCCCc1nc(Cl)c(COC(C)=O)n1Cc1ccc(C(=O)O)cc1` showed an IC50 in data set [2] of 5.3 µM.
`CCCCc1nccn1Cc1ccc(NC(=O)c2ccccc2C(=O)O)cc1` showed an IC50 in data set [1] of 0.62 µM.
As for `CCCCc1nc(Cl)c(CC(=O)OC)n1Cc1ccccc1NC(=O)c1ccccc1NS(=O)(=O)C(F)(F)F`, in data set [2], the IC50 is above 100 µM.
Regarding `O=C(O)c1ccccc1C(=O)Nc1ccc(Cn2ccnc2CCc2ccccc2)cc1`, the IC50 in data set [1] was determined as 9.4 µM.
For `CCCCc1nc(Cl)c(CC(=O)OC)n1Cc1ccc(NC(=O)c2c(OC)cccc2C(=O)O)cc1`, the IC50 in data set [2] was 0.08 µM.
Still for that read-out and setting: next, `CCCCc1nc(Cl)c(CC(=O)OC)n1Cc1ccccc1NC(=O)c1ccccc1C(=O)O`: 100 µM.
Take `CCCCc1nc(Cl)c(CC(=O)OC)n1Cc1ccc(NC(=O)c2cc(C)ccc2NS(=O)(=O)C(F)(F)F)cc1`: in data set [3], the pKa amounted to 4.5. In addition, the IC50 in data set [2] was found to be 0.81 µM.
For `CCCCc1nc(Cl)c(COC)n1Cc1ccc(C(=O)N2CCC[C@@H]2C(=O)O)cc1`, the IC50 in data set [2] stood at 120 µM.
The same measure, in the same setting: next, `CCCCc1nc(CC(=O)OC)c(Cl)n1Cc1ccc(NC(=O)c2ccccc2C(=O)O)cc1`: 0.42 µM.
In data set [3], `CCCCc1nc(Cl)c(CC(=O)OC)n1Cc1ccc(NC(=O)c2cc(Cl)ccc2NS(=O)(=O)C(F)(F)F)cc1` displayed a pKa of 4.5. Also, the IC50 in data set [2] stood at 5.9 µM.
As to `CCCCc1nc(Cl)c(CC(=O)OC)n1Cc1ccc(N2C(=O)C(c3ccccc3)=C(c3ccccc3)C2=O)cc1`, the IC50 in data set [2] is above 10 µM.
Still for that read-out and setting: next, `CCCCc1nc(Cl)c(CC(=O)OC)n1Cc1ccc(NC(=O)c2ccc(NS(=O)(=O)C(F)(F)F)cc2)cc1`: 84 µM; `CCCCc1nc(Cl)c(CC(=O)O)n1Cc1ccc(CC(=O)O)cc1`: 13 µM; `CCCCc1nc(Cl)c(CC(=O)OC)n1Cc1ccc(NCc2ccccc2)cc1`: 40 µM.
On the same count and under the same terms, with `CCCCc1nc(Cl)c(CC(=O)OC)n1Cc1ccc(NC(=O)c2c(C)cccc2C(=O)O)cc1` the figure was 0.032 µM.
The molecule `CCCCc1nc(Cl)c(CC(=O)OC)n1Cc1ccc(NC(=O)C2CCCCC2NS(=O)(=O)C(F)(F)F)cc1` (stereo in doubt; 50) registered a pKa in data set [3] of 7.6. This molecule also came in with an IC50 in data set [2] of 3.9 µM.
For `CCCCc1nc(Cl)c(CC(=O)OC)n1Cc1ccc(NC(=O)c2cccc([N+](=O)[O-])c2C(=O)O)cc1`, the IC50 in data set [2] stood at 0.4 µM.
For `CCCCc1nc(Cl)c(CO)n1Cc1ccc(/C=N/O)cc1`, in data set [2], the IC50 is above 100 µM.
`CCCCCCc1nccn1Cc1ccc(NC(=O)c2ccccc2C(=O)O)cc1`: the IC50 in data set [1] turned out to be 0.35 µM.
In turn, `CCCCc1nc(Cl)c(COC)n1Cc1ccc(C(=O)N[C@H](Cc2ccccc2)C(=O)O)cc1` registered an IC50 in data set [2] of 6.1 µM.
The same measure, in the same setting: with `O=C(O)c1ccccc1C(=O)Nc1ccc(Cn2c(CCCc3ccccc3)nc(Cl)c2CO)cc1` the figure was 80 µM.
`CCCCc1nc(Cl)c(CC(=O)OC)n1Cc1ccc(NC(=O)c2cc(Br)ccc2NS(=O)(=O)C(F)(F)F)cc1` gave a pKa in data set [3] of 4.5. This molecule also registered an IC50 in data set [2] of 40 µM.
On to `CCCCc1nc(Cl)c(COC)n1Cc1ccc(C(=O)N2CCC[C@H]2C(=O)O)cc1`, for which the IC50 in data set [2] was 6.4 µM.
`CCCCc1nc(Cl)c(Cc2nnn[nH]2)n1Cc1ccc(-c2nnn[nH]2)cc1`: the pKa in data set [3] was 4. This molecule displayed an IC50 in data set [2] of 1.2 µM.
Regarding `CCCCc1nc(Cl)c(CC(=O)OC)n1Cc1ccc(NC(=O)c2ccccc2NS(C)(=O)=O)cc1`, the pKa in data set [3] is 8.9. The IC50 in data set [2] turned out to be 2.3 µM.
With `CCCCc1nc(Cl)c(CC(=O)OC)n1Cc1ccc(NC(=O)c2ccccc2NS(=O)(=O)C(F)(F)F)cc1`, the pKa in data set [3] is 4.5. The same molecule came in with an IC50 in data set [2] of 0.5 µM.
In data set [2], `CCCCc1nc(Cl)c(COC)n1Cc1ccc(C(=O)N[C@@H](Cc2ccccc2)C(=O)O)cc1` showed an IC50 of 22 µM.
Still for that read-out and setting: next, `CCCCc1nc(CC(=O)O)c(Cl)n1Cc1ccc(C(=O)O)cc1`: 19 µM.
Take `CCCCc1nc(Cl)c(CC(=O)OC)n1Cc1ccc(N(Cc2ccccc2)C(=O)c2ccccc2NS(=O)(=O)C(F)(F)F)cc1`: the pKa in data set [3] was 4.5. Moreover, in data set [2], the IC50 turned out to be 2.7 µM.
Molecule `CCCCc1nc(Cl)c(CC(=O)OC)n1Cc1ccc(NC(=O)c2cccc(NS(=O)(=O)C(F)(F)F)c2)cc1` displayed an IC50 in data set [2] of 1.3 µM.
The molecule `CCCCc1nc(Cl)c(CC(=O)OC)n1Cc1ccc(NS(=O)(=O)C(F)(F)F)cc1` returned a pKa in data set [3] of 4.5. For the same molecule, the IC50 in data set [2] came out at 2.1 µM.
Molecule `CCCCc1nc(Cl)c(CC(=O)OC)n1Cc1ccc(NC(=O)c2cc3ccccc3cc2C(=O)O)cc1` returned an IC50 in data set [2] of 5.8 µM.
On the same count and under the same terms, with `CCCCc1nc(Cl)c(COC)n1Cc1ccc(C(=O)Nc2cccc(C)c2C(=O)O)cc1` the figure was 0.5 µM.
On to `C1CCC(NC2CCCCC2)CC1.CCCCc1nc(Cl)c(CC(=O)OC)n1Cc1ccc(NC(=O)c2c(Cl)ccc(Cl)c2C(=O)O)cc1`, for which the IC50 in data set [2] stood at 0.018 µM.
Molecule `CCCCc1nc(Cl)c(CC(=O)OC)n1Cc1ccc([N+](=O)[O-])cc1` gave an IC50 in data set [2] of 100 µM.
Same read-out and setting: next, `CCCCc1nc(Cl)c(CC(=O)OC)n1Cc1ccc(NC(=O)c2ccccc2-c2ccccc2C(=O)O)cc1`: 0.19 µM; `CCCCc1nc(Cl)c(COC)n1Cc1ccc(N(C)C(=O)c2c(Cl)ccc(Cl)c2C(=O)O)cc1`: 5.7 µM.
The same measure, in the same setting: with `CCCCc1nc(Cl)c(CC(=O)O)n1Cc1ccccc1[N+](=O)[O-]` the figure was 15 µM.
Same read-out and setting: next, `CCCCc1nc(Cl)c(CC(=O)OC)n1Cc1ccc(N)cc1`: 100 µM.
In turn, `CCCCc1nc(Cl)c(CC(=O)OC)n1Cc1ccc(NC(=O)/C=C\C(=O)O)cc1` registered an IC50 in data set [2] of 11 µM.
Same read-out and setting: next, `CCCCc1nc(Cl)c(COC)n1Cc1ccc(C(=O)Nc2ccccc2C(=O)O)cc1`: 8 µM; `CCCCCCCc1nccn1Cc1ccc(NC(=O)c2ccccc2C(=O)O)cc1`: 1.1 µM; `CCCCc1nc(Cl)c(CO)n1Cc1ccc(C=O)cc1`: 28 µM.
For the molecule `CCCCc1nc(Cl)c(Cc2nnn[nH]2)n1Cc1cccc(-c2nnn[nH]2)c1`, the IC50 in data set [2] amounted to 3.8 µM.
In the case of `CCCCc1nc(Cl)c(CC(=O)O)n1Cc1ccccc1C(=O)O`, the IC50 in data set [2] stood at 38 µM.
Same read-out and setting: next, `CCCCc1nc(Cl)c(CO)n1Cc1ccc(OC)cc1`: 100 µM; `CCCCc1nc(Cl)c(COC)n1Cc1ccc(C(=O)Nc2ccccc2-c2nn[nH]n2)cc1`: 0.57 µM.
In data set [3], `CCCCc1nc(Cl)c(CC(=O)OC)n1Cc1ccc(NC(=O)C2CCCCC2NS(=O)(=O)C(F)(F)F)cc1` (stereo in doubt; 51) registered a pKa of 7.6. Besides, in data set [2], the IC50 was found to be 4.5 µM.
On to `CCCCc1nc(Cl)c(CC(=O)OC)n1Cc1ccc(NC(=O)c2ccc([N+](=O)[O-])cc2C(=O)O)cc1`, for which, in data set [2], the IC50 was determined as 6.9 µM.
Still for that read-out and setting: with `CCCCc1nc(Cl)c(CC(=O)OC)n1Cc1ccc(N2C(=O)c3ccccc3C2=O)cc1` the figure was 3.1 µM.
